In PubChem BioAssay AID1451 (NMMLSC, 2008):
The other results are listed elsewhere or left out. A number with no mark means an inactive call.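 Rule for the calls: active = inhibition of pump activity above 50%; inactive = the rest.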

Target: ATP-dependent translocase ABCB1 (Homo sapiens) (UniProt P08183)
Test: blockers of ABCB1-mediated dye efflux – cell-based, single point, ABCG2 counter-screen, confirmation (AID 1451);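 note: 0% = DMSO and 100% = nicardipine full pump inhibition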
Conditions: CCRF-Adr cells, JC-1 efflux, flow cytometry; at 6.6 µM; stronger effect = higher value
Summary of the method: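 Assay system: ABCB1-expressing CCRF-Adr cells / Compound dosing: single test-compound dose, 6.6 µM final / Schedule: 10 min exposure, 25 °C / Technique: high-throughput flow cytometry, JC-1 green emission 530 ± 20 nm / Read-out basis: % pump inhibition from median JC-1 fluorescence, autofluorescence-corrected, scaled between controls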

Chain of ATP-dependent translocase ABCB1 (Homo sapiens) (P08183 whole entry, looked up): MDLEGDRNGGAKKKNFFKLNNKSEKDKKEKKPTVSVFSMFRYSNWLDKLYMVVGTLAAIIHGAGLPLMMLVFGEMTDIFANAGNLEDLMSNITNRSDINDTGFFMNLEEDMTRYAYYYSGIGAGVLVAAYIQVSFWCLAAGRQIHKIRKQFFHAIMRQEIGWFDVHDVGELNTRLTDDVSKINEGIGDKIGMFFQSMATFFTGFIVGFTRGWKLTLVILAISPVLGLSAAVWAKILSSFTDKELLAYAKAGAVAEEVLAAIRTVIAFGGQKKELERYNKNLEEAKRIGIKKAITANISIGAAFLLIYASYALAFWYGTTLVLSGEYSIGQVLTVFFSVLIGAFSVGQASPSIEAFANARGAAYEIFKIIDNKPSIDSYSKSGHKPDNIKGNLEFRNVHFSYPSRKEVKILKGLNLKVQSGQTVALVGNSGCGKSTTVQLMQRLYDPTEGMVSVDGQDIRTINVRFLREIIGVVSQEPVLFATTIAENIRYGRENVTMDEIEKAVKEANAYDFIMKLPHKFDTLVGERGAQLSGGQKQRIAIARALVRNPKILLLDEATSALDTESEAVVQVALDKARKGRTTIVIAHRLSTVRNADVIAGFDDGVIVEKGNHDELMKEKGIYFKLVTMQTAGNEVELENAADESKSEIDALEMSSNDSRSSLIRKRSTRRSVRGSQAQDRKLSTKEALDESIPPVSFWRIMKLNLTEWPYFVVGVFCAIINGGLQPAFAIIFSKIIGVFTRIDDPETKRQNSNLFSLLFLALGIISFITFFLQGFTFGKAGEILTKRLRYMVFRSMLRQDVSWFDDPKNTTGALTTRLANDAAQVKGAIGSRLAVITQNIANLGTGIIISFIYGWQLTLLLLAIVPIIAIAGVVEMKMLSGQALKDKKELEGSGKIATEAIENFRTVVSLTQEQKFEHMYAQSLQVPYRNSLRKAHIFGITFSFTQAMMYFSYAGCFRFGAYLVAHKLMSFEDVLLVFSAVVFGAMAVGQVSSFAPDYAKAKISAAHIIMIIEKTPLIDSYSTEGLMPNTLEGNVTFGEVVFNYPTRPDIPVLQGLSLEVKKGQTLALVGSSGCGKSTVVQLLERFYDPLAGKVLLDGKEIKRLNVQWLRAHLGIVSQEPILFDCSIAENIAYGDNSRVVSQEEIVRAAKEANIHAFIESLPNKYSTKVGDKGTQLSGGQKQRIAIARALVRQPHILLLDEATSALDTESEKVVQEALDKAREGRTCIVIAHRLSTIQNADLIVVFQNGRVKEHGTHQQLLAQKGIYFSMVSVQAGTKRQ

Compound `COC(=O)COc1cc(C)cc2oc(=O)c3c(c12)CCCC3` has an inhibition of 1.84%.
